ChEMBL document CHEMBL1124524, “Organic phosphorus compounds. 2. Synthesis and coronary vasodilator activity of (benzothiazolylbenzyl) phosphonate derivatives” (1989)

Tested on: Cavia porcellus
Experiment: Maximum increase in the coronary flow of isolated guinea pig heart when a dose of 10 ug/heart is administered
Assay type: functional
How it was run: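 Langendorff-perfused isolated guinea pig heart, with Krebs-Henseleit fluid gassed with 95% O2/5% CO2, at 34 ± 1 °C and 60 cm H2O perfusion pressure. Compound was dissolved in propylene glycol at 100 μg/mL and infused at 0.1 mL/min. Coronary flow was read by electromagnetic flowmeter before and after infusion and expressed as percentage gain; mean ± SE of five experiments.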

Compound	Max increase in coronary flow
CCOP(=O)(OCC)OCc1ccc(-c2nc3ccccc3s2)cc1	47.7%
CCOP(=O)(Cc1ccc(-c2nc(-c3ccccc3)c(-c3ccccc3)s2)cc1)OCC	23%
CCOP(=O)(OCC)c1ccc(-c2nc3ccccc3s2)cc1	27.2%
CCOP(=O)(Cc1ccc(-c2nc3ccccc3[nH]2)nc1)OCC	27.1%
CCOP(=O)(CCc1ccc(-c2nc3ccccc3s2)cc1)OCC	40.7%
CCOP(=O)(/C=C/c1ccc(-c2nc3ccccc3s2)cc1)OCC	49.5%
CCOP(=O)(CCOc1ccc(-c2nc3ccccc3s2)cc1)OCC	27.2%
CCOP(=O)(Cc1ccc(-c2nc3ccccc3s2)s1)OCC	51.1%
CCOP(=O)(Cc1ccc(-c2nc3ccccc3s2)nc1)OCC	94%
CCOP(=O)(Cc1cccnc1)OCC	21.4%
CCOP(=O)(Cc1ccc(-c2nc(-c3ccccc3)cs2)cc1)OCC	60.3%
CCOP(=O)(Cc1ccc(-c2nc3ccccc3o2)nc1)OCC	38.7%
CCOP(=O)(Cc1ccc(-c2nccs2)nc1)OCC	23.2%
CCOP(=O)(Cc1ccc(-c2nc3ccccc3s2)cc1)OCC [FOSTEDIL]	79.9%
